Laboratory results published in ChEMBL document CHEMBL3112447, “Discovery of 1-methyl-1H-imidazole derivatives as potent Jak2 inhibitors” (J Med Chem, 2014).

Columns and labels:
LIM domain kinase 1 = LIM domain kinase 1 (Homo sapiens, UniProt P53667); experiment: Inhibition of human LIMK1
Summary of the method: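 Panel of 82 kinases. Radiometric filter-binding assay with ATP at or near Km. Compound tested at 0.01, 0.10 and 1.0 μM. Values expressed as minimum possible fold selectivity against Jak2.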

[1] = Cytotoxicity against human SET2 cells expressing Jak2 V617F mutant after 72 hrs by MTS assay; format: functional; settings: SET-2, 72 h
[2] = Half life in beagle dog at 2.5 mg/kg, iv; format: ADME, organism-based, Canis lupus familiaris; set-up: dose 2.5 mg/kg, route intravenous; settings: in vivo
Summary of the method: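 Male beagle dogs. Oral dose 10 mg/kg in 0.1% HPMC, pH 2. IV dose 2.5 mg/kg in 20% TEG/D5W. […] Clearance, Vdss, half-life and oral bioavailability (F%) derived from the plasma profiles.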

[3] = Half life in Wistar rat at 10 mg/kg, po and 3 mg/kg, iv; format: ADME, organism-based; settings: in vivo
Summary of the method: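 Rat pharmacokinetics. Oral dose 10 mg/kg in 0.1% HPMC. IV dose 3 mg/kg in 40% DMA/40% PEG/20% saline. Clearance, half-life, Vdss and oral bioavailability derived from the plasma profiles.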

LIM domain kinase 1, sequence (P53667 whole entry, the tested form may be a part): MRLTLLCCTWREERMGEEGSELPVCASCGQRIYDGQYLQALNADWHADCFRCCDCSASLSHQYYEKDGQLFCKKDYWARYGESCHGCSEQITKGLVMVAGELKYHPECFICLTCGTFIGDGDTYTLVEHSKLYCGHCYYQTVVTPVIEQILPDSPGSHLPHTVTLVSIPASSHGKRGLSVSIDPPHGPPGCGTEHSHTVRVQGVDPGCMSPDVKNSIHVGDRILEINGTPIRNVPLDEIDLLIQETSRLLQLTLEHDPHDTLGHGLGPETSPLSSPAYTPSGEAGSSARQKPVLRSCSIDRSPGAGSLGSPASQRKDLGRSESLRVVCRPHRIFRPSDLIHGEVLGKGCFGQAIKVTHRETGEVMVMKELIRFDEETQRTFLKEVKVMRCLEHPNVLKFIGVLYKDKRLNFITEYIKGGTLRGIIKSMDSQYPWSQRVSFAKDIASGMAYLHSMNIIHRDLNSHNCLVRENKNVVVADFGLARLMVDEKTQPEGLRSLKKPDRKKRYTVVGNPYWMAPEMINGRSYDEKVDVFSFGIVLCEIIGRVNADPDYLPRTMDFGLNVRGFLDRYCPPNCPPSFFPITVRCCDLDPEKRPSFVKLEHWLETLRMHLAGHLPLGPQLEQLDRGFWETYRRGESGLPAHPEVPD

- IC50 (LIM domain kinase 1): 63 nM
- half-life [2]: 12.4 h
- half-life [3]: 1.6 h
Compound: C[C@H](Nc1nc(Nc2cn(C)cn2)c2cc[nH]c2n1)c1ncc(F)cn1
- GI50 [1]: 14 nM
